{"source": "paper PMC6331221", "about": "(Biomaterials, 2018)", "key": {"[1]": {"tested_on": "LCC-6-MDR orthotopic tumor", "experiment": "Anti-tumor efficacy in orthotopic LCC-6-MDR breast cancer model", "assay_type": "in vivo, mice", "settings": "q4d x 4; 60 mg/kg PTX and/or 4.5 mg/kg C6CP, cisplatin 3 mg/kg"}, "[2]": {"tested_on": "A2780/CisR ovarian cancer xenograft", "experiment": "Anti-tumor efficacy in A2780/CisR ovarian cancer xenograft model", "assay_type": "in vivo, mice", "settings": "q4d x 4, 20 mg/kg PTX and/or 20 mg/kg CP, cisplatin 3 mg/kg"}, "[3]": {"tested_on": "A2780/CisR (cisplatin resistant) ovarian cancer cell line", "experiment": "MTT cytotoxicity and combination index in A2780/CisR cells", "assay_type": "cell-based, human", "settings": "72 h", "how_it_was_run": "(§1)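 Cells grown in RPMI1640 with 10% FBS and 1% penicillin-streptomycin, seeded at 3000 cells/well 24 h before treatment, then exposed to free or micelle-incorporated drug serially diluted in full medium for 72 h. MTT added for 4 h at 37°C, formazan dissolved in DMSO, absorbance read at 562 nm. Survival relative to untreated wells; six wells, mean ± standard deviation; IC50 from fitted curves.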"}, "[4]": {"tested_on": "A2780 ovarian cancer cell line", "experiment": "MTT cytotoxicity assay in A2780 cells", "assay_type": "cell-based, human", "settings": "72 h", "how_it_was_run": "as §1"}}}
{"smiles": "N.N.[Cl][Pt][Cl]", "note": "[cisplatin]", "values": [{"measurement": "antitumor effect", "setting": "[1]", "value": "considerable antitumor effect"}, {"measurement": "effect on tumor growth", "setting": "[2]", "value": "small but significant effect by delaying the tumor growth"}, {"measurement": "median lifespan", "setting": "[2]; untreated 10.5 days", "value": 14.5, "unit": "days"}, {"measurement": "IC50", "setting": "[3]", "value": 10.88, "unit": "µg/mL"}, {"measurement": "IC50", "setting": "[4]", "value": 1.141, "unit": "µg/mL"}]}
